MrgX1 ag: human MrgX1 receptor agonism, primary screen; Q96LB2; MrgX1-HEK293 cells, Fluo-4 calcium fluorescence, agonist mode; stronger effect = higher value; B-score at 10 µM; hit rate 0.44% among 310,000;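 active = calcium response B-score plate-corrected fluorescence ratio at least 3 library SD, with starting fluorescence B-score inside 5 SD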
Target sequence (Q96LB2 whole entry, looked up): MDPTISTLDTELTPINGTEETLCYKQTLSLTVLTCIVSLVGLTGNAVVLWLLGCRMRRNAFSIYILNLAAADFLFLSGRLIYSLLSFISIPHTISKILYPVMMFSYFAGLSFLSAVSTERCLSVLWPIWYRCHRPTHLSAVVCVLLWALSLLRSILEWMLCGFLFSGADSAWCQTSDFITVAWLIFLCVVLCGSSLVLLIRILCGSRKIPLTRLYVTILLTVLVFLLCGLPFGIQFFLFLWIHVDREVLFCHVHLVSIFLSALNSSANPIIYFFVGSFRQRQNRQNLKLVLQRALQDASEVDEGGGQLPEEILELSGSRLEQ
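Material: MrgX1-expressing HEK293 cells / Dosing: compound as first of three additions / Incubation: overnight seeding, then 1 h dark dye loading / Signal: Fluo-4 NW calcium fluorescence / Evaluation: B-scored fluorescence response ratio / Benchmarks: positive and negative control wells on each plate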
RGS4 inh: human RGS4 inhibition | P49798 | HEK293 M3R/RGS4 inducible, Fluo-4 calcium flux; stronger effect = higher value; triggered by carbachol at its EC20 | B-score at 10 µM | hit rate 0.45% among 310,000;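 active = B-score, a plate-corrected calcium signal, over three deviations above library mean, with baseline fluorescence within five deviations of library mean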;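 note: RGS4 expression induced by doxycycline in cells with stable M3 receptor; B-score is computed from the integrated fluorescence ratio over baseline after carbachol; higher B-score means a larger calcium signal and so more RGS4 inhibition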
Target sequence (P49798 whole entry, looked up): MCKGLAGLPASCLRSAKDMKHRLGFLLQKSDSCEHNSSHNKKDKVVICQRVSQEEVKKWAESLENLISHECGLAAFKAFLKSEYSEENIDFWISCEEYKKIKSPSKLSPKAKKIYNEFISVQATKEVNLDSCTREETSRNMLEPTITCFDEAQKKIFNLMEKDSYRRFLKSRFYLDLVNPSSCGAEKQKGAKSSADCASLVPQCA
MrgX1 antagonist: human MrgX1 receptor antagonism, primary screen. MRGX1-HEK293 calcium flux, Fluo-4, BAM8-22 antagonism; stronger effect = lower value. B-score at 10 µM. hit rate 1.3% among 310,000;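 active = calcium-response B-score plate-corrected more than 3 library SD below zero, starting fluorescence within 5 deviations, no agonist response on first addition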;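 note: peak minus trough fluorescence over baseline after final BAM8-22 challenge near maximal dose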
MrgX1 allo act: human MrgX1 positive allosteric modulation, primary screen | Q96LB2 | MrgX1-HEK293, Fluo-4 calcium flux, FDSS; stronger effect = higher value | B-score at 10 µM | hit rate 0.63% among 310,000;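 active = plate-corrected calcium response at least 3 library SD above typical, normal starting fluorescence, not activating the receptor alone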;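 note: compound read alongside a low EC10 to EC30 dose of BAM8-22 agonist; peak minus trough fluorescence over baseline measured at the second addition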
RGS4 pot: potentiators or activators of RGS4; HEK293 M3R/inducible RGS4, carbachol calcium flux Fluo4; stronger effect = lower value; B-score at 10 µM; hit rate 0.92% among 310,000; AID 463111;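 active = B-score of the integrated calcium signal more than 4 SD below the library mean, with starting fluorescence not abnormally high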;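 note: negative B-score means reduced calcium response which marks RGS4 activation or potentiation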
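test system = HEK293 cells with stable M3R and inducible RGS4 | schedule = recording 10 s baseline at 1 Hz, 100 s post-agonist | technique = Fluo4-AM (2 µM) calcium-flux fluorescence, kinetic read | measure = Agonist-evoked peak-minus-minimum fluorescence over baseline, integrated ratio, B score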
Starred values were filed as active, the others as inactive; i = inactive; . = no result given. In the library only some 3.5% were active in any assay of this set; here they are far more common.

SMILES	MrgX1 ag	RGS4 inh	MrgX1 antagonist	MrgX1 allo act	RGS4 pot
C/C(=N/NC(=O)CSc1nc2ccccc2n1C)c1ccc(O)cc1	i	i	-4.92*	i	i
COc1ccccc1NC(=O)c1ccc2c(c1)N(CC(=O)NC(C)C)C(=O)C(C)(C)O2	i	i	i	i	i
CCCOc1ccc(C2C(C(=O)c3ccco3)=C(O)C(=O)N2CCCn2ccnc2)cc1 (stereo unspecified)	i	i	-7.47*	i	i
COc1ccc2cc(S(=O)(=O)N3CCCC(C)C3)ccc2c1 (stereo unspecified)	i	i	i	i	i
CCC(NC(=S)NC1CCCCC1)c1ccc(C(C)C)cc1 (stereo unspecified)	i	i	-5.29*	i	-8.53*
CCNS(=O)(=O)c1ccc(NC(=O)c2ccc(Cn3cc([N+](=O)[O-])cn3)o2)cc1	i	i	i	i	i
COc1ccc(Cl)cc1S(=O)(=O)N(C)CC(=O)NCc1ccc2c(c1)OCO2	i	i	i	i	i
O=C(O)c1ccc(Nc2ncnc3scc(-c4ccccc4)c23)cc1	29.5*	i	i	i	i
CCCCC1(C)OC(=O)C(=Cc2ccc(N(C)C)cc2)C(=O)O1 (stereo unspecified)	29.4*	i	i	i	i
NC(=O)CN1C(=O)C(O)(CC(=O)/C=C\c2ccc3c(c2)OCO3)c2ccccc21 (stereo unspecified)	i	i	i	i	i
CCN1/C(=C/C=C/c2oc3ccc4ccccc4c3[n+]2CC)Oc2ccc3ccccc3c21	i	i	-7.83*	i	-8.98*
Cc1cc(Br)ccc1OCCCCN1CCCCC1	i	i	i	i	-7.05*
CC1CCN(Cc2cc(=O)oc3cc4c(cc23)CCCC4)CC1	i	i	i	8.53*	i
CCOC(=O)/C(C#N)=C\c1cn(C)c2ccccc12	i	i	i	i	i
CCc1[nH]nc(C(=O)N/N=C/c2ccncc2)c1C	i	i	i	i	i
CCCCN(C(=O)c1cccc(S(=O)(=O)N2CCOCC2)c1)c1c(N)n(CCC)c(=O)[nH]c1=O	i	i	i	9.4*	i
Cc1ccccc1OCC(=O)Nc1ccc(N2CCN(C)CC2)c(Cl)c1	i	i	i	i	-7.91*
Cc1cc(Br)ccc1OCCOCCN1CCCC1	i	i	i	i	i
CCOC(=O)C1C(=O)C=C(c2ccc(Br)cc2)CC1c1ccco1 (stereo unspecified)	i	i	-5.74*	i	i
Cc1cccc(NC(=O)C(=O)NCC2CCCN2S(=O)(=O)c2ccccc2)c1 (stereo unspecified)	i	i	i	i	i
COc1ccc(-n2cnc3ccccc3c2=O)c([N+](=O)[O-])c1	i	i	i	i	i
Cc1cccc(N2CCN(C(=O)c3ccc(CS(=O)Cc4cccc(Cl)c4)o3)CC2)c1C (stereo unspecified)	i	i	i	i	-10.2*
N#C/C(=C\c1ccc(F)cc1)c1nc(-c2ccco2)cs1	i	i	i	i	i
COc1ccc(N=CC2=C(O)CC(C)(C)CC2=O)cc1	i	i	-6.54*	i	i
C#CCOCCOCCOCCNc1nc(N2CCN(C(=O)CCCCCCCCCCNC(=O)[C@H]([C@@H](C)CC)n3cc(CCCCN=C(N)N)nn3)CC2)nc(N2CCN(C(=O)CCCCCCCCCCNC(=O)[C@H](CCCCN)n3cc(C)nn3)CC2)n1	122*	.	i	i	.
SMILES	MrgX1 ag	RGS4 inh	MrgX1 antagonist	MrgX1 allo act	RGS4 pot
CNCc1ccccc1Sc1ccc(O)c(O)c1	i	i	-5.66*	i	-7.51*
Cc1ccc(/C([O-])=C(/C(=S)NCc2ccco2)[n+]2ccccc2)cc1	i	4.69*	i	i	i
Cc1ccc(C(C)C)c(OCCNC(=O)c2cncc(Br)c2)c1	i	i	i	i	i
N#C/C(=C\c1c(Cl)cccc1Cl)c1nc2ccccc2[nH]1	i	i	i	8.67*	i
CCCCC1CC(CSC(=N)N)OC1=O (stereo unspecified)	i	i	i	i	i
CCN(CC)CCNC(=O)c1ccc(NC(=O)Nc2cccc3ccccc23)cc1	i	i	i	i	i
CC(C)c1ccc2c(c1)CCC1C(C)(CN)CCCC21C (stereo unspecified)	45.8*	i	i	i	i
CC(C)CN(C(=O)c1nn(C)c(=O)c2ccccc12)c1nc2ccccc2s1	i	i	i	7.04*	i
Clc1ccc(CN2CCc3c([nH]c4ccccc34)C2)cc1Cl	i	i	-4.64*	i	i
COc1cc(/C=C2\SC(N3CCC(C)CC3)=NC2=O)ccc1O	i	i	i	i	i
O=C(NC(=Nc1nc2ccccc2o1)NC(=O)c1ccccc1)c1ccccc1	i	i	i	i	i
c1ccc(SSc2ccccn2)nc1	31.6*	i	i	i	i
COc1cc2ccccc2cc1C(=O)N(CCN(C)C)c1nc2c(OC)ccc(OC)c2s1	i	i	i	8.82*	i
CCCn1c2c(c(O)c(C(=O)Nc3nccs3)c1=O)CCCC2	i	i	i	i	i
CCCOc1ccc(C(=O)NNC(=S)NC(=O)c2cc(-c3ccccc3)nc3ccccc23)cc1	i	i	-4.71*	i	-9.33*
CCOc1ccc(CCNC(=O)c2cccc(NC3=NC4CS(=O)(=O)CC4S3)c2)cc1 (stereo unspecified)	i	i	i	i	i
COc1cc(C(=S)N2CCOCC2)ccc1OC(=O)c1cccc(C)c1	i	i	i	i	i
Cc1ccc(C(=O)NC2CCCN(c3ccc(C(F)(F)F)cn3)C2)cn1 (stereo unspecified)	i	i	i	i	i
O=C(NN1C(=O)c2ccccc2NC1c1ccoc1)c1ccc([N+](=O)[O-])cc1 (stereo unspecified)	i	i	-4.63*	i	i
O=C(NNS(=O)(=O)c1ccc2ccccc2c1)C1CCN(Cc2ccccc2)CC1	i	i	i	i	i
CCCOc1ccc(CC(=O)N/N=C\c2ccc(F)cc2)cc1	i	i	i	i	i
CC1CCCC(NC(=O)c2ccc(F)c(S(=O)(=O)N3CCOCC3)c2)C1C (stereo unspecified)	i	i	i	i	i
COc1cc2c(cc1OC)CN(C(=O)C(CCSC)NS(=O)(=O)c1ccc(C)cc1)CC2 (stereo unspecified)	i	i	i	i	i
COc1ccc(/C(N)=N/OC(=O)Cc2ccc(OC)c(OC)c2)cc1	i	i	i	i	i

Screening results (PubChem BioAssay)
